Experimental data published in ChEMBL document CHEMBL4619773, “Chemoreactive-Inspired Discovery of Influenza A Virus Dual Inhibitor to Block Hemagglutinin-Mediated Adsorption and Membrane Fusion” (J Med Chem, 2020).
Active and inactive are the calls of the source. No cut-off for these calls is given here.

Experiments:
[1] = Tmax in mouse at 5 mg/kg, po administered as single dose; format: ADME, organism-based; settings: in vivo
Summary of the method: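 Male Kunming mice (20–25 g) and male SD rats (180–220 g) were fasted 12 h before dosing. Compound was suspended in 0.5% CMC-Na and given by gavage (5 mg/kg mice, 3.5 mg/kg rats), or dissolved in PEG400 and given iv via tail vein (0.5 mg/kg mice, 0.35 mg/kg rats). Plasma was sampled from 5 min to 24 h and analysed by LC-MS/MS (n=3). F = AUCoral/AUCiv.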

[2] = Elimination half life in mouse at 0.5 mg/kg, iv administered as single dose; format: ADME, organism-based; settings: in vivo, read-out: beta t1/2 (converted)
Summary of the method: (§1)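 Male Kunming mice (20-25 g) and male Sprague Dawley rats (180-220 g) were fasted 12 h before dosing. Oral dosing was by gavage as a suspension in 0.5% sodium carboxymethyl cellulose; iv dosing was via tail vein in PEG400. Serial plasma samples were taken to 24 h, protein-precipitated with acetonitrile plus N-CH3 internal standard, and quantified by LC-MS/MS (n=3). Bioavailability = AUCoral/AUCiv.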

[3] = Half life in rat at 0.35 mg/kg /kg, iv administered as single dose; format: ADME, organism-based; settings: in vivo; summary of the method: as §1
[4] = Cumulative drug excretion in rat feces at 3.5 mg/kg, po administered as single dose measured after 72 hrs; format: ADME, organism-based; settings: faeces, read-out: Drug excretion
Summary of the method: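 Single oral (gavage, 0.5% CMC-Na) or iv (tail vein, PEG400) dosing was given to male Kunming mice or Sprague Dawley rats held in metabolic cages. Urine and feces were collected at intervals to 72 h. Feces were dried, ground and homogenized in water (1:9 w/v). Samples were precipitated with acetonitrile containing internal standard and analysed by LC-MS/MS.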

Influenza A virus [5] = experiment: Antiviral activity against Influenza A virus (A/Puerto Rico/8/1934(H1N1)) infected in MDCK cells by HA assay; format: functional, organism-based
Summary of the method: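 MDCK cells were infected at high moi (≈3.0 PFU/cell). Virus-containing supernatants were serially diluted 2-fold and mixed with an equal volume of 1% chicken red blood cells. After 60 min at 4 °C, wells were scored for button sedimentation versus opaque agglutination to give titers.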

Influenza A virus [6] = experiment: Antiviral activity against Influenza A virus (A/Puerto Rico/8/1934(H1N1)) infected in MDCK cells pre-incubated for 1 hr before assay and incubated for 3 days by crystal violet staining based plaque assay; format: functional, organism-based
Summary of the method: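 Confluent MDCK monolayers were exposed to 10-fold serial virus dilutions for 1 h at 37 °C, then washed. The overlay was DMEM with 1.5% agarose, 0.02% DEAE-dextran and 1 µg/ml TPCK-trypsin. After 3 days at 37 °C in 5% CO2, cells were fixed with 0.05% glutaraldehyde, stained with 1% crystal violet in 20% ethanol, and plaques were counted.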

Influenza A virus [7] = experiment: Antiviral activity against Influenza A virus (A/Puerto Rico/8/1934(H1N1)) infected in Kunming mouse assessed as decrease in pulmonary viral titers at 5 to 10 mg/kg/day, po starting 4 hrs after viral challenge and continued for 4 days by plaque assay; format: functional, organism-based
Summary of the method: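 Four-week-old female Kunming mice were infected intranasally with PR8 (500 PFU/mouse in 40 µL PBS), randomized, and dosed once daily orally or intranasally. On day 4 the mice were euthanized; lungs were removed, weighed, homogenized in PBS, and titrated by plaque assay.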

Influenza A virus [8] = experiment: Antiviral activity against Influenza A virus (A/Puerto Rico/8/1934(H1N1)) infected in Kunming mouse assessed as improvement in body weight at 5 to 10 mg/kg/day, po starting 4 hrs after viral challenge and continued for 7 days and measured up to day 14 by plaque assay; format: functional, organism-based
Summary of the method: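 Groups of 10 female Kunming mice were infected intranasally with PR8 (1000 PFU/mouse) on day 0 and dosed once daily for seven days. Weight and clinical signs were recorded daily. Mice losing more than 25% of pre-infection weight were scored dead and euthanized; survivors were killed on day 14.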

Influenza A virus [9] = experiment: Antiviral activity against Influenza A virus (A/Puerto Rico/8/1934(H1N1)) infected in Kunming mouse assessed as decrease in lung IL6 level at 20 to 40 ug/day dosed intranasally starting 4 hrs after viral challenge and continued for 4 days by ELISA; format: functional, organism-based
Summary of the method: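 Four-week-old female Kunming mice received PR8 intranasally (500 PFU/mouse in 40 µL PBS) and were then dosed once daily orally or intranasally. Lungs were collected on day 4, and TNF-α and IL-6 in lung tissue were measured by ELISA.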

[10] = Toxicity in Kunming mouse assessed as effect on ALT level at 5 to 10 mg/kg/day, po for 7 days; format: organism-based; settings: in vivo, 168 h
Summary of the method: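 Male Kunming mice (20–25 g) received compound orally at 5 or 10 mg/kg/day, suspended in 0.5% sodium carboxymethyl cellulose, once daily for 7 days; controls received vehicle. Serum was collected under isoflurane 24 h after the last dose. AST, ALT, CR, BUN, LDH, CK and CK-MB were measured with commercial kits.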

[11] = molecular target: Hemagglutinin (Influenza A virus (A/Puerto Rico/8/1934(H1N1)), UniProt P03452); experiment: Binding affinity to Influenza A virus (A/Puerto Rico/8/1934(H1N1)) Hemagglutinin at 1.5625 to 50 uM by SPR assay; settings: read-out: Kd
Summary of the method: (§2)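 HA protein was immobilized on CM5 chips. Compound (50, […], 12.5, 6.25, 3.125, 1.5625 µM) was injected for 2 min, followed by a 10-min PBST wash and regeneration with 2 mM NaOH for 30 s. Runs were at 25 °C with 2 µl/s flow, using a blank HA-free reference channel. KD was obtained from kinetic fitting.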

[12] = Binding affinity to Influenza A virus (A/Aichi/2/1968(H3N2)) Hemagglutinin at 1.5625 to 50 uM by SPR assay; summary of the method: as §2

Sequence of Hemagglutinin (Influenza A virus (A/Puerto Rico/8/1934(H1N1)), UniProt P03452) (P03452 whole entry): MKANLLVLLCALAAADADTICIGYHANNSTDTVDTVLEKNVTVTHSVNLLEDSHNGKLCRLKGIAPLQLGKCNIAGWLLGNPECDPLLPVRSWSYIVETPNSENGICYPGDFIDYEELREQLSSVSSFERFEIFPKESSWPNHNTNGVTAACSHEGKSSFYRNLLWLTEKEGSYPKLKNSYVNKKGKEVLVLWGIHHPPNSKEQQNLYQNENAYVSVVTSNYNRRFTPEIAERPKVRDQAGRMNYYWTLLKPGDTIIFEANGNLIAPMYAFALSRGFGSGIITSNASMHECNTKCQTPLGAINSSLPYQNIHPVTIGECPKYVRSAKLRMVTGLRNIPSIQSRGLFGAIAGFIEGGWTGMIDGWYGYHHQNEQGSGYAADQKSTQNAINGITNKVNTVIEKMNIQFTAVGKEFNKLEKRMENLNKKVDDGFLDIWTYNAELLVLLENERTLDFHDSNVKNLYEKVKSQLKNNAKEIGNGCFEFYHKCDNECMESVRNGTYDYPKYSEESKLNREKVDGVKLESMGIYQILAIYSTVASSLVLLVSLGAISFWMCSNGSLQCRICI

With CC(=O)c1cc(C)c(O)c(Cc2[nH]c3ccccc3c2Cc2c(O)c(C)cc(C(C)=O)c2O)c1O the Tmax [1] was 4 h, the half-life [2] was 3.4 h and the half-life [3] was 4.8 h. The dose excreted at 72 h [4] was 96.4%, the Activity (Influenza A virus [5]) was “Dose-dependent effect” and the Activity (Influenza A virus [6]) was “Dose-dependent effect”. The Activity (Influenza A virus [7]) was “Active”, the Activity (Influenza A virus [8]) was “Active” and the Activity (Influenza A virus [9]) was “Active”. The Activity [10] was “Non-Toxic”, the Kd [11] was 6.3 µM and the Kd [12] was 7.3 µM.
